According to ChEMBL document CHEMBL1811872, “Tryptophan 2,3-dioxygenase (TDO) inhibitors. 3-(2-(pyridyl)ethenyl)indoles as potential anticancer immunomodulators” (J Med Chem, 2011):
≈ marks a conversion by molar mass, not a printed value.

Legend:
[1] = Chemical stability of the compound in phosphate buffered saline assessed as compound remaining at pH 7.4 after 1.5 hrs; type: physicochemical; conditions: read-out: Stability
How it was run: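 Compound was incubated in phosphate-buffered saline, pH 7.4, for 1.5 h; read-out was the percentage of compound recovered.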

[2] = Plasma concentration in DBA/2 mouse at 160 mg/kg/day, po administered for 7 days with water; type: ADME, organism-based; parameters: route oral
How it was run: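 DBA/2 mice received the compound dissolved in drinking water (1 mg/mL) ad libitum. Mean water intake was 4.0 mL/mouse/day, giving about 160 mg/kg/day. Plasma levels of compound, L-Trp and kynurenine were measured at days 0, 1, 2 and 7.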

Mus musculus = experiment: Toxicity in mouse P815B cells expressing TDO xenografted immunized mouse at 160 mg/kg/day, po administered with water; type: organism-based; parameters: route oral; conditions: in vivo
[3] = target: T1, MAO-A (amine oxidase [flavin-containing] A) (Homo sapiens, UniProt P21397); experiment: Inhibition of MAO-A at 10 uM relative to control
T1 sequence (P21397 whole entry): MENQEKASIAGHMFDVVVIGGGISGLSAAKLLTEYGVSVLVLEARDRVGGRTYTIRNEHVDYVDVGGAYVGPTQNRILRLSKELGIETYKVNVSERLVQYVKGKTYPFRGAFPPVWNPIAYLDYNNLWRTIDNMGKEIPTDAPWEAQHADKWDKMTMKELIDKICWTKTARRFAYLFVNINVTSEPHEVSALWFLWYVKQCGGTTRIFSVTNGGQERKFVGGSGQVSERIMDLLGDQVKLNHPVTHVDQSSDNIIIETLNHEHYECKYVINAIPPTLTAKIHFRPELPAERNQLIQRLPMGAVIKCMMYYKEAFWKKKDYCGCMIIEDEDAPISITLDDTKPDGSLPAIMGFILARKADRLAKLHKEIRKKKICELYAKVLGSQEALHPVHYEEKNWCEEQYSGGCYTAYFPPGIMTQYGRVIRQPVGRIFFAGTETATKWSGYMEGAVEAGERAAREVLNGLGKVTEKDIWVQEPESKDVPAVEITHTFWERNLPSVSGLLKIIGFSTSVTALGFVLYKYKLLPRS

[4] = target: T2, MAO-B (amine oxidase [flavin-containing] B) (Homo sapiens, UniProt P27338); experiment: Inhibition of MAO-B at 10 uM relative to control
T2 sequence (P27338 whole entry): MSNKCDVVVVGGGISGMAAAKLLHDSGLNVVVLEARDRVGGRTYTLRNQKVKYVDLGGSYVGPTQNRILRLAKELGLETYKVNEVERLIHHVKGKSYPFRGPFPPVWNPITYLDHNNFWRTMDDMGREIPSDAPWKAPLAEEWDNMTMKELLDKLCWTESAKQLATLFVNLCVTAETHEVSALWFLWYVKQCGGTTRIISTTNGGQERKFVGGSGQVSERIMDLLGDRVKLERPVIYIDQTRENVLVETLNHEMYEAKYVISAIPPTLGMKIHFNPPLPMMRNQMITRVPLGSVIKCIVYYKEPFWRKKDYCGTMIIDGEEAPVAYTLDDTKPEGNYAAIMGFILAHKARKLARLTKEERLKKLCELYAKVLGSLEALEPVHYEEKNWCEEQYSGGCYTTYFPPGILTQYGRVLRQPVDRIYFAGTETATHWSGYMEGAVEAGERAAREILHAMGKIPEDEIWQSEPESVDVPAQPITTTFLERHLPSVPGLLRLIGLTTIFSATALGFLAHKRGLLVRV

[5] = Solubility of the compound in phosphate buffered saline at pH 7.4; type: physicochemical
How it was run: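 Solubility was measured experimentally in phosphate buffer (PBS), pH 7.4, at room temperature.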

[6] = target: Tryptophan 2,3-dioxygenase (Mus musculus, UniProt P48776); experiment: Inhibition of mouse TDO expressed in mouse P815B cells assessed as inhibition of tryptophan catabolism by measuring kynurenine production after 8 hrs by HPLC analysis; type: cell-based
[7] = Cytotoxicity against mouse P815B cells […] by MTT assay; type: functional; conditions: read-out: LD50 (the source's name)
[8] = target: Tryptophan 2,3-dioxygenase (Homo sapiens, UniProt P48775); experiment: Competitive inhibition of human recombinant TDO expressed in Escherichia coli BL21 using L-tryptophan as substrate by measuring conversion of N-formylkynurenine into kynurenine after 30 mins by Michaelis-Menten steady state analysis
[9] = target: 5-hydroxytryptamine receptor 2B (Homo sapiens, UniProt P41595); experiment: Displacement of [125I](+/-)-DOI from human 5HT2B receptor
[10] = Displacement of [3H]prazosin from adrenergic alpha1 receptor
[11] = Displacement of [3H]RX821002 from adrenergic alpha2 receptor

Sequence of Tryptophan 2,3-dioxygenase (Mus musculus, UniProt P48776) (P48776 whole entry): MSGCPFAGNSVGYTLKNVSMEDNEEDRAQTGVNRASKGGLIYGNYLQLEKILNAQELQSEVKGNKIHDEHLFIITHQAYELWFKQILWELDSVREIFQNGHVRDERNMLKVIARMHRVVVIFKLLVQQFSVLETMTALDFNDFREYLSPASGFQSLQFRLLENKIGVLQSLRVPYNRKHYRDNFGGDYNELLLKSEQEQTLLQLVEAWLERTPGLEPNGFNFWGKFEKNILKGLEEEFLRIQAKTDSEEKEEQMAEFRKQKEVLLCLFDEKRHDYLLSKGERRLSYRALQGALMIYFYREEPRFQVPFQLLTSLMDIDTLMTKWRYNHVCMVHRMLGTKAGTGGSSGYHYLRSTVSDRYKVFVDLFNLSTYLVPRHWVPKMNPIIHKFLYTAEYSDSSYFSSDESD
Sequence of 5-hydroxytryptamine receptor 2B (P41595 whole entry): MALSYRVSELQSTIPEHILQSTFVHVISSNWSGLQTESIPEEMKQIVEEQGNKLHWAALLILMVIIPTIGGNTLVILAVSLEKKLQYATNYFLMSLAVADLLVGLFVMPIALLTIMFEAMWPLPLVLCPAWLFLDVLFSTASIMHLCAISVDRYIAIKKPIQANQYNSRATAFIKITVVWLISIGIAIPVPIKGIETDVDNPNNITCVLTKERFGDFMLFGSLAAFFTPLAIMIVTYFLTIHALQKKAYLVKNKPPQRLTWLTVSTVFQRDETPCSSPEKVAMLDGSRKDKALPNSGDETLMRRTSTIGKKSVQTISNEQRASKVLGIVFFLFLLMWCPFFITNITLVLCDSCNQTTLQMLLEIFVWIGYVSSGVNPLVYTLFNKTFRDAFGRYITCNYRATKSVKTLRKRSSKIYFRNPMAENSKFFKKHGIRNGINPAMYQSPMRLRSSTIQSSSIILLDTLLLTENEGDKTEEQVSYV
Sequence of Tryptophan 2,3-dioxygenase (Homo sapiens, UniProt P48775) (P48775 whole entry): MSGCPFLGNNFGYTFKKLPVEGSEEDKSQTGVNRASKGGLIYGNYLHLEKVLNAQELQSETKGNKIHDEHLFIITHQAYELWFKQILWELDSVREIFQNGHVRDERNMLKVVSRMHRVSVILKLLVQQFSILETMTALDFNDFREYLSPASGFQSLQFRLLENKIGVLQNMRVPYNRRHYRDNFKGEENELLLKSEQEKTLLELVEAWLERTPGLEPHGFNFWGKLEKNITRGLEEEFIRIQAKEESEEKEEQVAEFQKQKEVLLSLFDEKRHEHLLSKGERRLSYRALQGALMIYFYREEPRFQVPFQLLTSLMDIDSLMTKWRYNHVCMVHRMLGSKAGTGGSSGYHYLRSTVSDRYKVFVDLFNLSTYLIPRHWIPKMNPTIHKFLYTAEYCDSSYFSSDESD

| SMILES | remaining at 1.5 h [1] [%] | concentration at 168 h [2] [nM] | solubility [5] [µM] | IC50 [6] [nM] | CC50 [7] [nM] | further results |
| --- | --- | --- | --- | --- | --- | --- |
| Fc1ccc2c(/C=C/c3nnn[nH]3)c[nH]c2c1 | 93.3 | 60000 | > 300 | 2000 | > 400000 | Activity (Mus musculus): Non-toxic; inhibition at 10 µM [3]: < 10%; inhibition at 10 µM [4]: < 10% |
| O=C(O)/C=C/c1c[nH]c2cc(F)ccc12 | 92.9 | 1400 | > 300 | 3000 | > 400000 | Ki [8]: 32400 nM |
| Fc1ccc2c(/C=C/c3cccnc3)c[nH]c2c1 | 67.6 | 100 | 92 (≈ 21.9 µg/mL) | 1000 | > 80000 | – |
| COc1cc(CC(C)N)c(OC)cc1I (racemic) | – | – | – | – | – | Ki [9]: 2 nM |
| COc1cc2nc(N3CCN(C(=O)c4ccco4)CC3)nc(N)c2cc1OC [PRAZOSIN] | – | – | – | – | – | Ki [10]: 0.071 nM |
| COC(=O)[C@@H]1[C@H]2C[C@H]3c4[nH]c5ccccc5c4CCN3C[C@@H]2CC[C@@H]1O [YOHIMBINE] | – | – | – | – | – | Ki [11]: 33 nM |
